The structures appear in SMILES notation. Active and inactive are the calls of the source. The calls are words filed in the database; no cut-off is given here.

In series [1] the target is T1, Prostaglandin E synthase (Homo sapiens) (UniProt O14684).
T1 sequence (whole entry): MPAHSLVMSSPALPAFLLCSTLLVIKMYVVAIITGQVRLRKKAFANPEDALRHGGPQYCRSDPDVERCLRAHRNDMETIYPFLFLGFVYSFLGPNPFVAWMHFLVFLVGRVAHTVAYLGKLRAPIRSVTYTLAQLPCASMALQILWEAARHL
The series can be described thus: Inhibition of mPGES1-mediated PGE2 production in microsomes of IL-1beta stimulated human A549 cells assessed as residual activity preincubated at 10 uM for 15 mins by RP-HPLC analysis relative to control. The class given is cell-based. In a few lines:
(§1)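 mPGES-1 source: microsomes of A549 cells treated 48 h with IL-1β 2 ng/mL, at 25−50 μg protein/mL in 0.1 M potassium phosphate pH 7.4 with 2.5 mM glutathione. Compound preincubation 15 min at 4 °C; PGH2 (20 μM final) for 1 min; FeCl2/citric acid stop with 11β-PGE2 internal standard. PGE2 by RP-HPLC.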

Series [2] addresses T2, Polyunsaturated fatty acid 5-lipoxygenase (Homo sapiens, UniProt P09917).
T2 sequence (P09917 whole entry): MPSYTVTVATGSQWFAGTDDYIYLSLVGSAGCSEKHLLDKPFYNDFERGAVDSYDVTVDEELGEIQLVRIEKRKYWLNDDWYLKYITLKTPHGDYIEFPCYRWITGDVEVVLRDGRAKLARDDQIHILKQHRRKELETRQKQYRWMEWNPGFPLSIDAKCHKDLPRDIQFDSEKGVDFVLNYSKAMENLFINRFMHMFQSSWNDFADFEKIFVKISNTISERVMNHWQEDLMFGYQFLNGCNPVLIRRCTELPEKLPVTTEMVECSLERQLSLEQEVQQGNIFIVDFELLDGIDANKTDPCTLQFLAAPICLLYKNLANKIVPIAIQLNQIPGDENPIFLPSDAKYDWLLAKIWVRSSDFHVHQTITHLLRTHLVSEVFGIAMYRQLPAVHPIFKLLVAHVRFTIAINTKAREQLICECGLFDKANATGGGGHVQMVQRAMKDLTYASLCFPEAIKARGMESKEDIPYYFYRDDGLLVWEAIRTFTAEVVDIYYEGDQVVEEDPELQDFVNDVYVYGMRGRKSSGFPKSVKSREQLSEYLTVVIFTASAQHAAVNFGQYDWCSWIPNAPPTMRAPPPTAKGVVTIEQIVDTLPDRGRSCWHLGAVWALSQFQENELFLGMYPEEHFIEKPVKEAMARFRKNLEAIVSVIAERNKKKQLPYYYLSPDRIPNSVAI
The series is described as follows: Inhibition of 5-LO in human neutrophils using arachidonic acid as substrate preincubated for 15 mins measured after 10 mins by HPLC analysis. Put shortly:
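Fresh human neutrophils, 1 × 10⁷/mL in PBS pH 7.4 with 1 mM CaCl2 and 1 mg/mL glucose, preincubated 15 min at 37 °C. LTB4, its all-trans isomers and 5-H(P)ETE by HPLC.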

Series [3] is described as follows: Aqueous stability of the compound in at 2 uM in 10 mM aqueous ammonium bicarbonate at pH 7.9 assessed as formation of trans-6-(4'-hydroxy-3'-methoxyphenyl)-2,4-dioxo-5-hexenal measured as residual amount of compound by reversed phase liquid chromatography-coupled mass spectrometry. The class given is physicochemical. As to conditions: buffer, pH 7.9, 2 µM. Put shortly: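 Compounds at 2 μM in 10 mM aqueous ammonium bicarbonate pH 7.9, incubated 30 min at 37 °C. Analysed by UPLC-MS on a C18 column, gradient acetonitrile/water with 0.07% formic acid, at 0.7 mL/min. Residual amount given as % of control; three to four independent experiments.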

Series [4] addresses T3, Polyunsaturated fatty acid 5-lipoxygenase (Homo sapiens) (UniProt P09917).
T3 sequence (whole entry): T2 sequence (P09917 whole entry)
The series can be described thus: Ratio of curcumin IC50 to compound IC50 for 5-LO-mediated LTB4 formation in LPS-stimulated human monocytes preincubated for 15 mins before arachidonic acid substrate addition measured after 30 mins by UPLC-MS/MS analysis. Format: cell-based.

Series [5] deals with T3, Polyunsaturated fatty acid 5-lipoxygenase (Homo sapiens). The series is described as follows: Ratio of curcumin IC50 to compound IC50 for 5-LO-mediated 5-HETE formation in LPS-stimulated human monocytes preincubated for 15 mins before arachidonic acid substrate addition measured after 30 mins by UPLC-MS/MS analysis. Format: cell-based.
Series [6] shares this target. The series is described as follows: Ratio of curcumin IC50 to compound IC50 for 5-LO-mediated 5,12-DiHETE formation in LPS-stimulated human monocytes preincubated for 15 mins before arachidonic acid substrate addition measured after 30 mins by UPLC-MS/MS analysis. Format: cell-based.
The target in series [7] is T4, Prostaglandin G/H synthase 1 (Homo sapiens, UniProt P23219). The series can be described thus: Inhibition of COX1-mediated PGF2alpha formation in LPS-stimulated human monocytes preincubated for 15 mins before arachidonic acid substrate addition measured after 30 mins by UPLC-MS/MS analysis. Format: cell-based.
Series [8] deals with T4, Prostaglandin G/H synthase 1. The series can be described thus: Inhibition of COX1-mediated PGD2 formation in LPS-stimulated human monocytes preincubated for 15 mins before arachidonic acid substrate addition measured after 30 mins by UPLC-MS/MS analysis. The class given is cell-based.
For series [9], the target named is T5, Prostaglandin G/H synthase 1 (Ovis aries) (UniProt P05979).
T5 sequence (whole entry): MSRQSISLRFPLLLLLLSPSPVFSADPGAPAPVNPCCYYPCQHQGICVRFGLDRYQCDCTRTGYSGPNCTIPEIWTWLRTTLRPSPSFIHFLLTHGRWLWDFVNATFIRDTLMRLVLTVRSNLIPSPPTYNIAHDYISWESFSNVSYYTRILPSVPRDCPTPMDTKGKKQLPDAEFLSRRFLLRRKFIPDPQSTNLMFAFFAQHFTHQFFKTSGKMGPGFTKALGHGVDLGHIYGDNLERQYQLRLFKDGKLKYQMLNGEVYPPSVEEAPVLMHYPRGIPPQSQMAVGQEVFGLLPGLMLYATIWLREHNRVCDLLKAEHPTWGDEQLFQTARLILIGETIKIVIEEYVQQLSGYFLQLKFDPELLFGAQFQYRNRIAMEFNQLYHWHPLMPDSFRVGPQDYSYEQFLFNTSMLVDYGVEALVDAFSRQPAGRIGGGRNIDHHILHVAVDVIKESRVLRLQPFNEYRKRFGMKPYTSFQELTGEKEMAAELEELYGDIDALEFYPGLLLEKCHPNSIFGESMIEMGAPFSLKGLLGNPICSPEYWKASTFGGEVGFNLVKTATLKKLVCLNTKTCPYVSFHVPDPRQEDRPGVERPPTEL
The series can be described thus: Inhibition of purified ovine COX-1 assessed as residual activity by measuring formation of 12-HHT from arachidonic acid preincubated at 10 uM for 5 mins before substrate addition measured after 5 mins by HPLC analysis relative to control; values are per cent of control.

The next series has as its target T6, Prostaglandin E synthase (Homo sapiens, UniProt O14684).
T6 sequence (O14684 whole entry): T1 sequence (whole entry)
The series can be described thus: Inhibition of mPGES1-mediated PGE2 production in microsomes of IL-1beta stimulated human A549 cells preincubated for 15 mins by RP-HPLC analysis. Format: cell-based. In a few lines: as §1

T4 sequence (P23219 whole entry): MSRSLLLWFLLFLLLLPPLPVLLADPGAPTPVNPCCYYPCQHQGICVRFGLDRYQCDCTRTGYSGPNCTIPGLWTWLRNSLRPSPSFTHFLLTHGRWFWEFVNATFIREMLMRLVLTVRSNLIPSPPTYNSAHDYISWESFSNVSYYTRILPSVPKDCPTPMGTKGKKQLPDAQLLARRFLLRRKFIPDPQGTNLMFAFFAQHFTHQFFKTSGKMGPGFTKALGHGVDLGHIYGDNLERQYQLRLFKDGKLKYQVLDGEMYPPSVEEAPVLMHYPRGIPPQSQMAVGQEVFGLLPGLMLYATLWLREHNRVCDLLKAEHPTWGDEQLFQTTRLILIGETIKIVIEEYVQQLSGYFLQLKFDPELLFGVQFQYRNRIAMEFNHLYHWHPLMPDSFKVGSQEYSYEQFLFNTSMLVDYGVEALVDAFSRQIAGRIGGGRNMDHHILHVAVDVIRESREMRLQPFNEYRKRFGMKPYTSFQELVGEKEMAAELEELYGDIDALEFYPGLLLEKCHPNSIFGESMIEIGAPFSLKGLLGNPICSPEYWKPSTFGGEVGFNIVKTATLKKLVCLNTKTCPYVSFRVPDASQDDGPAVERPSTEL

Turning to `COc1cc(/C=C/c2cc(-c3ccc(O)c(OC)c3)[nH]n2)ccc1O`, the Activity in series [1] was 62.2%. The compound further showed an IC50 in series [2] of 1.9 µM. In addition, the Stability entry in series [3] was “Unstable”. In addition, the Ratio IC50 in series [4], in series [5] and in [6] was 2 in each case. Moreover, the inhibition entry in series [7] and in series [8] was “Active” in each case.

On to `COc1cc(/C=C/C(=O)CC(=O)/C=C/c2cc(CC=C(C)C)c(O)c(OC)c2)cc(CC=C(C)C)c1O`, for which, in [1], the Activity is 59.6%. The Stability result in [3] is on record as “Unstable”. The residual activity in series [9] worked out at 80.2%.

As to `COc1cc(/C=C/C(=O)/C=C/c2ccc(O)c(OC)c2)ccc1O`, the IC50 result on Prostaglandin E synthase (a549) is “Not Active”; in series [2] it was 5.2 µM. Moreover, in series [3], the Stability result is given as “Unstable”.

For `COc1cc(/C=C/c2cc(/C=C/c3ccc(O)c(OC)c3)[nH]n2)ccc1O` [CURCUMIN PYRAZOLE], the Activity in series [1] was determined as 54.8%. In series [2], this compound yielded an IC50 of 0.7 µM. The Stability entry in series [3] is listed as “Unstable”. Also, the Ratio IC50 in [4], in series [5] and in series [6] was 2 in each case. For the same compound, the inhibition result in [7] and in series [8] was “Active” in each case.

On to `COc1cc(CCC(=O)CC(=O)CCc2ccc(O)c(OC)c2)ccc1O` [TETRAHYDROCURCUMIN], for which the half-inhibitory concentration (IC50) entry against Prostaglandin E synthase (a549) is reported as “Not Active”. For the same compound, the Stability entry in [3] is “Unstable”.

With `COc1cc(/C=C/C(=O)CC(=O)/C=C/c2ccc(O)c(OC)c2)ccc1O` [CURCUMIN], the IC50 at Prostaglandin E synthase (read-out: IC50) was found to be 0.6 µM. In addition, the Stability in series [3] came to 41.6%. The inhibition entry in series [7] and in series [8] was “Active” each time.

Turning to `COc1cc(/C=C/c2cc(/C=C/c3cc(CC=C(C)C)c(O)c(OC)c3)[nH]n2)cc(CC=C(C)C)c1O`, the Activity in series [1] worked out at 68%. Also, the IC50 in [2] was 0.8 µM; in [7], more than 10 µM; in series [8] it was more than 10 µM. Besides, the Stability entry in series [3] was “Unstable”.

Take `COc1cc(/C=C/C(=O)/C=C/c2cc(CC=C(C)C)c(O)c(OC)c2)cc(CC=C(C)C)c1O`: the IC50 amounted to 1.5 µM on Prostaglandin E synthase (read-out: IC50) and 1.7 µM in series [2]. Moreover, in series [3], the Stability result is “Unstable”. Moreover, the Ratio IC50 in series [4], in series [5] and in series [6] was 2 in each case. For the same compound, the residual activity in series [9] was 78.7%.

As to `COc1cc(/C=C/C(=O)CC(=O)c2ccc(O)c(OC)c2)ccc1O`, in [1], the Activity is 72.6%. For the same compound, inhibition in series [2] was half-maximal at 9.9 µM (IC50). Also, the Stability in series [3] is 72%.
